Measured values collected from several papers.
Each line is one published result; the experiments were not run side by side.
FGFR3: Fibroblast growth factor receptor 3 (FGFR3, Homo sapiens, UniProt P22607)
FGFR3 G697C: Fibroblast growth factor receptor 3 (FGFR3, Homo sapiens, UniProt P22607, G697C)

The remaining binding of `COc1ccc2cc(OCC3(C(=O)O)CN(C(=O)c4ccc(F)cc4)C3)ccc2c1` is reported as 100% (FGFR3; cell-free assay; competition with immobilised ligand; 1 µM).
`CC1CCCN1c1nccc(-c2cnn3ncccc23)n1` (stereo not shown) gave a remaining binding of 86% (FGFR3 G697C; binding; 1 µM).
With `Cc1cnc(Nc2ccc(C(=O)N3CCC(N4CCCC4)CC3)cc2)nc1-c1cc2ccccc2s1` the remaining binding was 16% (FGFR3 G697C; binding; competition with immobilised ligand; 1 µM).
The remaining binding of `C[C@@H](c1cccc(C#N)c1)n1cc(Cl)cc(C(N)=O)c1=N` is reported as 79% (FGFR3 G697C; cell-free assay; competition with immobilised ligand; 1 µM).
`O=C(c1ccc(Nc2ncc(Cl)c(-c3cc4ccccc4s3)n2)cc1)N1CCC(N2CCCC2)CC1` gave a remaining binding of 34% (FGFR3 G697C; binding; competition with immobilised ligand; 1 µM).
The remaining binding of `FC(F)(F)Oc1cccc(-c2cnc3ccc(-c4ccncc4)nn23)c1` is reported as 86% (FGFR3; cell-free assay; competition with immobilised ligand; 5 µM).
`C=CC(=O)N1CCC(C(=O)NCC(=O)N2CCN(c3nc(-c4cnc(N)nc4C(F)F)nc(N4CCOCC4)n3)CC2)CC1` has a remaining binding of 99% (FGFR3 G697C; binding; competition with immobilised ligand; 1 µM).
With `O=C(NCC1CCOCC1)c1n[nH]cc1NC(=O)c1c(F)cccc1F` the remaining binding was 100% (FGFR3 G697C; binding; competition with immobilised ligand; 1 µM).
The remaining binding of `CCCCN(CCCC)C(=O)CN1C[C@@H](c2cc(OC)c3c(c2)OCO3)[C@H](C(=O)O)[C@H]1CC(C)(C)CCC` is reported as 88.5% (FGFR3; cell-free assay; competition with immobilised ligand; 1 µM).
`O=C(NCCCN1CCOCC1)c1ccc(Nc2ncc(Cl)c(-c3ccc(Cl)s3)n2)cc1` has a remaining binding of 32% (FGFR3 G697C; binding; competition with immobilised ligand; 1 µM).
For `CN(C)C(=O)Cn1cc(-c2nc([C@@](C)(c3ccc(-c4cnc(N)nc4)cc3)C3CC3)no2)cn1`, the remaining binding was 89% (FGFR3 G697C; cell-free assay; competition with immobilised ligand; 1 µM).
`COc1ccnn2ncc(-c3ccnc(N(C)C)n3)c12` gave a remaining binding of 95% (FGFR3; binding; 1 µM).
`O=C(NCc1ncc(C(F)(F)F)cc1Cl)c1ccc2c(c1)C1(CCS(=O)(=O)CC1)[C@H](C1CC1)N2S(=O)(=O)c1ccc(F)cc1` has a remaining binding of 100% (FGFR3 G697C; cell-free assay; competition with immobilised ligand; 1 µM).
The remaining binding of `COc1cnc(Nc2cccc(S(N)(=O)=O)c2)nc1N1CCN(c2ccccc2)CC1` is reported as 100% (FGFR3 G697C; binding; competition with immobilised ligand; 1 µM).
The remaining binding of `COc1ncc2cc3ccccc3nc2c1C#N` is reported as 100% (FGFR3; cell-free assay; competition with immobilised ligand; 5 µM).
`CCC(=O)N[C@H]1CC[C@@H](C(=O)N(C)c2ccc(-c3nc4ccccc4o3)cc2)C1` gave a remaining binding of 100% (FGFR3 G697C; cell-free assay; competition with immobilised ligand; 1 µM).
For `C[C@@H]1CN(c2ccc3ncc(-c4ccc5[nH]nc(C6CC6)c5c4)n3n2)C[C@H](C)O1`, the remaining binding was 100% (FGFR3; binding; competition with immobilised ligand; 0.5 µM).
With `COc1cnc(Nc2cccc(S(N)(=O)=O)c2)nc1N1CCN(c2ccccc2)C(=O)C1` the remaining binding was 92% (FGFR3 G697C; binding; competition with immobilised ligand; 1 µM).
With `O=C(NCCCN1CCOCC1)c1ccc(Nc2nccc(-c3cc4ccccc4s3)n2)cc1` the remaining binding was 79% (FGFR3 G697C; binding; competition with immobilised ligand; 1 µM).
For `N#Cc1ccccc1CSc1nnc2c(n1)[nH]c1ccccc12`, the remaining binding was 88% (FGFR3; binding; competition with immobilised ligand; 10 µM).
`CN(C)c1nccc(-c2cnn3ncccc23)n1` has a remaining binding of 65% (FGFR3 G697C; binding; 1 µM).
For `c1cncc(-c2cccc(Nc3nccc(NC4CCCCC4)n3)c2)c1`, the remaining binding was 60% (FGFR3; binding; competition with immobilised ligand; 10 µM).
For `O=C(c1ccc(Nc2nccc(-c3cc4ccccc4s3)n2)cc1)N1CCC(N2CCCC2)CC1`, the remaining binding was 77% (FGFR3 G697C; binding; competition with immobilised ligand; 1 µM).
The remaining binding of `COc1ccc2c(c1)O[C@@H](c1ccc(OC)c(OC)c1)C[C@H]2NC(=O)C1(c2ccc3c(c2)OC(F)(F)O3)CC1` is reported as 89% (FGFR3; cell-free assay; competition with immobilised ligand; 1 µM).
The remaining binding of `CCN1CCN(Cc2ccc(C(=O)Nc3ccc(C)c(Oc4ccc5c(c4)CC(=O)N5)c3)cc2C(F)(F)F)CC1` is reported as 88% (FGFR3 G697C; binding; competition with immobilised ligand; 1 µM).
`Nc1ncc2c(n1)-c1c([nH]c3ccc(C#CC4CC4)cc13)CCCC2` has a remaining binding of 100% (FGFR3 G697C; binding; competition with immobilised ligand; 1 µM).
`O=C(c1ccc(Nc2ncc(Cl)c(-c3ccc(Cl)s3)n2)cc1)N1CCC(N2CCCC2)CC1` gave a remaining binding of 4.9% (FGFR3 G697C; binding; competition with immobilised ligand; 1 µM).
For `F[C@@H]1CCN(c2nccc(-c3cnn4ncccc34)n2)C1`, the remaining binding was 79% (FGFR3 G697C; binding; 1 µM).
`O=C(Nc1c[nH]nc1C(=O)NC1CCNCC1)c1cc(F)cc(F)c1` gave a remaining binding of 100% (FGFR3 G697C; binding; competition with immobilised ligand; 1 µM).
`c1cnn2ncc(-c3ccnc(N4CCC45COC5)n3)c2c1` has a remaining binding of 86% (FGFR3 G697C; binding; 1 µM).
For `CS(=O)(=O)c1cc(C2(NC(=O)c3cncc4c3cnn4-c3ccc(F)cc3)CC2)ccn1`, the remaining binding was 100% (FGFR3; cell-free assay; competition with immobilised ligand; 1 µM).
The remaining binding of `N[C@@H]1CCN(c2nccc(-c3cnn4ncccc34)n2)C1` is reported as 100% (FGFR3; binding; 1 µM).
With `CN1CCN(c2ccc(Nc3nccc(-c4ccccc4)n3)cc2C(F)(F)F)CC1` the remaining binding was 86% (FGFR3 G697C; binding; 10 µM).
`CN(C)c1nccc(-c2cnc3ncccn23)n1` gave a remaining binding of 99% (FGFR3 G697C; binding; 1 µM).
For `C[C@@H](c1ccc(-n2cnc3c(N)ncnc32)cc1)N1CCc2nn(C)c(Cc3ccccc3)c2C1=O`, the remaining binding was 96% (FGFR3 G697C; binding; competition with immobilised ligand; 0.1 µM).
With `C[C@H]1CCN(c2nccc(-c3cnn4ncccc34)n2)C1` the remaining binding was 100% (FGFR3; binding; 1 µM).
The remaining binding of `CNC(=O)[C@@H]1CC[C@@H](n2c(-c3ccc4cnccc4c3)nc3ccc(C(=O)NCc4cccc(C(N)=O)c4)cc32)C1` is reported as 93% (FGFR3 G697C; binding; competition with immobilised ligand; 1 µM).
